Substrate in this series: Nc1ncnc2c1ncn2[C@@H]1O[C@H](CO)[C@@H](O)[C@H]1O
Put plainly: Compound was evaluated for the kinetic constant on adenosine deaminase and expressed as Km. Put shortly:
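Calf intestinal adenosine deaminase (type III). Adenosine was mixed with a range of test compound concentrations in 1 mL 0.05 M phosphate buffer, pH 7.5, at 25 °C. Reactions were started with 20 milliunits of enzyme, and deamination was followed as the fall in absorbance at 265 nm. Kinetic constants came from Wilkinson analysis, with each point the mean of triplicates.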

B1: Adenosine deaminase (Mus musculus), P03958 (protein)
chain: MAQTPAFNKPKVELHVHLDGAIKPETILYFGKKRGIALPADTVEELRNIIGMDKPLSLPGFLAKFDYYMPVIAGCREAIKRIAYEFVEMKAKEGVVYVEVRYSPHLLANSKVDPMPWNQTEGDVTPDDVVDLVNQGLQEGEQAFGIKVRSILCCMRHQPSWSLEVLELCKKYNQKTVVAMDLAGDETIEGSSLFPGHVEAYEGAVKNGIHRTVHAGEVGSPEVVREAVDILKTERVGHGYHTIEDEALYNRLLKENMHFEVCPWSSYLTGAWDPKTTHAVVRFKNDKANYSLNTDDPLIFKSTLDTDYQMTKKDMGFTEEEFKRLNINAAKSSFLPEEEKKELLERLYREYQ
B1: the Km is 7.8 µM.

What is called Km is the substrate concentration at which the rate is half of its maximum.

These data come from ChEMBL document CHEMBL1122622, “Carbocyclic analogues of xylofuranosylpurine nucleosides. Synthesis and antitumor activity” (J Med Chem, 1984).
